Assay results published in ChEMBL document CHEMBL4715825, “Synthesis and biological evaluations of marine oxohexadecenoic acids: PPARα/γ dual agonism and anti-diabetic target gene effects” (Eur J Med Chem, 2018).
Activity calls are given as the source filed them. No cut-off for these calls is given here.

Key:
[1] = target: T1, Peroxisome proliferator-activated receptor gamma (Homo sapiens) (UniProt P37231); test: Agonist activity at recombinant human PPARgamma LBD (205 to 505 residues) expressed in African green monkey COS-1 cells at 25 to 50 uM incubated for 18 hrs by luciferase reporter gene assay; type: cell-based; details: filed as agonist, dose 25-50 µM
T1 sequence (whole entry): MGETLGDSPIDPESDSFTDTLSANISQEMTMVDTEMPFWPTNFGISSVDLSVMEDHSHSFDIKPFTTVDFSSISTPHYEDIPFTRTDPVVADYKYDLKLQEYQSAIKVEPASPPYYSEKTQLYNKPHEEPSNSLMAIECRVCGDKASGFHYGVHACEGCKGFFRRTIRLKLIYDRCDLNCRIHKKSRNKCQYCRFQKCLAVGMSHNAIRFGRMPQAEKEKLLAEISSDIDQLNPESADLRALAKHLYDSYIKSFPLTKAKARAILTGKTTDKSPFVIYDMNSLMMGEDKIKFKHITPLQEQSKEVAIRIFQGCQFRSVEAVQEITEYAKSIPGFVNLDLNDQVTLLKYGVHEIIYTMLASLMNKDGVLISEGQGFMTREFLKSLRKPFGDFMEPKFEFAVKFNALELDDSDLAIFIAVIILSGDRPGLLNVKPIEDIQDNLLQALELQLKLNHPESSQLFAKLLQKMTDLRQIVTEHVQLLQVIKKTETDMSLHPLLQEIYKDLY
Outline: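 Transient Gal4 one-hybrid assay in COS-1 cells (7×10^4 per well), transfected 24 h after seeding. Plasmids were Gal4-DBD fused to the human nuclear receptor LBD, a 5×UAS-SV40 luciferase reporter and pRL-CMV Renilla control. Ligand in DMSO (final 0.1%) was added 5 h post-transfection. Dual-luciferase activity was read after 18 h, expressed as RLU, from three biological replicates in quadruplicate.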

[2] = test system: COS-1; test: Agonist activity at recombinant full length human PPARalpha/gamma/RXRalpha expressed in African green monkey COS-1 cells assessed as induction of CPT1A driven luciferase reporter activity at 25 uM incubated for 18 hrs by dual luciferase reporter gene assay; type: cell-based; details: filed as agonist
Outline: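 COS-1 cells were kept in DMEM/10% FBS at 37 °C, 5% CO2, and seeded at 7×10^4 per well. After 24 h they were lipofected with full-length PPAR and RXR expression plasmids, a PLIN1- or CPT1A-driven luciferase reporter and pRL-CMV Renilla control. Compound in DMSO (final 0.1%) was added 5 h later. After 18 h, cells were lysed for Dual-Luciferase readout. Three biological replicates were run in quadruplicate.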

[3] = target: T2, Peroxisome proliferator-activated receptor alpha (Homo sapiens) (UniProt Q07869); test: Agonist activity at human PPARalpha in 8 day differentiated human SGBS cells assessed as increase in PLIN1 gene expression at 25 uM incubated for 24 hrs by SYBR-green based qPCR analysis; type: cell-based
T2 sequence (whole entry): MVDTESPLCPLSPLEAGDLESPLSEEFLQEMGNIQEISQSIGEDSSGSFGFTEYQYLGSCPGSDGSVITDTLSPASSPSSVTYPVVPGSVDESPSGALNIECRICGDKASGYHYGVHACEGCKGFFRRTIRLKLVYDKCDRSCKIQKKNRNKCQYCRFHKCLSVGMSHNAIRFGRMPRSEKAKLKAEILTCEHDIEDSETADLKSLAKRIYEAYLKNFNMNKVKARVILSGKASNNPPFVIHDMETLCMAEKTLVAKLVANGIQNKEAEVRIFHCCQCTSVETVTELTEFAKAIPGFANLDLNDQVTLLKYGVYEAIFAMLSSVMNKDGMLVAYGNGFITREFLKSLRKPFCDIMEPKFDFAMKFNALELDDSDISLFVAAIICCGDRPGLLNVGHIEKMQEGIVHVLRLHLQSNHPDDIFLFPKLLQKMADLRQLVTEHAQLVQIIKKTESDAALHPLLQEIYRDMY
Outline: (§1)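 SGBS preadipocytes were seeded at passage P6-P8 and grown to confluence. They were differentiated for 4 days in Quickdiff (3FC plus dexamethasone, IBMX and rosiglitazone), then kept in 3FC with medium renewed every fourth day. On day 8, cells were stimulated for 24 h in 3FC with compound:BSA or rosiglitazone. SYBR-green qPCR used gene-specific primers. Data are mean ± SEM of three biological replicates in duplicate.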

[4] = target: T2, Peroxisome proliferator-activated receptor alpha (Homo sapiens); test: Agonist activity at human PPARalpha in 8 day differentiated human SGBS cells assessed as increase in FABP4 gene expression at 25 uM incubated for 24 hrs by SYBR-green based qPCR analysis; type: cell-based; outline: as §1
[5] = test system: SGBS; test: Induction of adipogenesis in 8 day differentiated human SGBS cells assessed as increase in adipocyte-like multilocular morphology cells at 25 uM measured upto 12 days by oil-O-red staining based inverted microscopic analysis; type: functional, cell-based; details: time day <=12
Outline: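 SGBS cells were differentiated in Quickdiff for 4 days, supplemented with 25 µM oxo-fatty acid or 2 µM rosiglitazone, then in 3FC to day 8. Controls were DMSO (0.025%) or BSA (4.2 µM). Cells were fixed in 4% paraformaldehyde for 15 min and stained 15 min with Oil Red O for neutral lipids. They were imaged by inverted microscope at 10× and 40×. Three biological replicates were run in duplicate.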

[6] = test system: SGBS; test: Induction of adipogenesis in 8 day differentiated human SGBS cells assessed as increase in CEBPB mRNA expression at 25 uM measured upto 12 days by qRT-PCR analysis; type: functional, cell-based; details: time day <=12
Outline: (§2)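 SGBS cells were grown to confluence (day 0). Quickdiff medium was supplemented with compound or rosiglitazone for 4 days, followed by 3FC medium. DMSO or DMSO:BSA served as control. RNA was harvested on days 0, 4, 8 and 12, and expression was measured by SYBR-green qPCR. Data are mean ± SEM of at least three biological replicates in duplicate.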

[7] = test system: SGBS; test: Induction of adipogenesis in 8 day differentiated human SGBS cells assessed as increase in FABP4 mRNA expression at 25 uM measured upto 12 days by qRT-PCR analysis; type: functional, cell-based; details: time day <=12; outline: as §2
[8] = test system: SGBS; test: Induction of adipogenesis in 8 day differentiated human SGBS cells assessed as upregulation of fatty acid biosynthesis genes at 25 uM incubated for 8 days by Illumina sequencing method; type: functional, cell-based
Outline: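 SGBS cells were differentiated for 8 days: Quickdiff for days 0-4 with 2 µM rosiglitazone or 25 µM oxo-fatty acid:BSA, then 3FC. Total RNA was extracted (RIN 9.80-10.00) and strand-specific TruSeq libraries were sequenced on NextSeq 500 (2×75 bp paired-end). Reads were aligned to hg19 and quantified as RPKM. Data were expressed as log2 fold over day-0 cells (n = 2-4) and grouped into KEGG gene sets.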

[9] = target: T1, Peroxisome proliferator-activated receptor gamma (Homo sapiens); test: Agonist activity at human PPARgamma in 8 day differentiated human SGBS cells assessed as increase in leptin gene expression at 25 uM incubated for 24 hrs by SYBR-green based qPCR analysis; type: cell-based; details: filed as agonist
[10] = target: T1, Peroxisome proliferator-activated receptor gamma (Homo sapiens); test: Agonist activity at human PPARgamma in 8 day differentiated human SGBS cells assessed as increase in IRS1 gene expression at 25 uM incubated for 24 hrs by SYBR-green based qPCR analysis; type: cell-based; details: filed as agonist

SMILES | Activity [1] | Activity [2] | Activity [3] | Activity [4] | Activity [5] | Activity [6] | Activity [7] | Activity [8] | Activity [9] | Activity [10]
CCCCCCCC(=O)/C=C/CCCCCC(=O)O | Active | Active | inactive | inactive | Active | Active | Active | Active | Active | Active
CCCCC/C=C/C(=O)CCCCCCCC(=O)O | Active | Active | inactive | inactive | Active | Active | Active | Active | Active | Active
